{"source": "paper PMC6078096", "about": "(Environmental toxicology and pharmacology, 2018)", "key": {"[1]": {"details": "metabolite in human plasma; ref Quinete et al., 2017; cited from earlier work"}, "[2]": {"molecular_target": "T1, human estrogen sulfotransferase (SULT1E1) (Homo sapiens, UniProt P49888)", "T1 sequence (P49888 1-294)": "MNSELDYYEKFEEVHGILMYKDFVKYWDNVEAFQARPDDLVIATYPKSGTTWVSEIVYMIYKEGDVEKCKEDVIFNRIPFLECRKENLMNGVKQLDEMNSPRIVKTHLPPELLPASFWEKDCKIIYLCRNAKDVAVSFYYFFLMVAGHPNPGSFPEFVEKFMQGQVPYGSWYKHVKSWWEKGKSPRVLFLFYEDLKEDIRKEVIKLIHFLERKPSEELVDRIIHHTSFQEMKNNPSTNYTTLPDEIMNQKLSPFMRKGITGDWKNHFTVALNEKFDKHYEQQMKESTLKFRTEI", "assay": "Inhibition of SULT1E1-catalyzed sulfation of [3H]estradiol", "type": "biochemical", "details": "7.0 nM estradiol", "in_short": "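Purified recombinant human enzyme expressed in E. coli BL21(DE3). Test compound added in ethanol at 0.01–10,000 nM. Equilibrated 3 min at 37 °C, started with 3.0 ng enzyme, run 4 min. Stopped with Tris-HCl pH 8.7 plus chloroform. Aqueous [3H]estradiol-3-sulfate counted by scintillation. Triplicates. IC50 fitted from % of control rate.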"}, "[3]": {"details": "circulating steroid in humans; ref White and Porterfield, 2013; cited from earlier work"}}, "note": "Structures can show the parent of a compound that is named as a salt."}
{"smiles": "Oc1ccc(-c2ccc(Cl)cc2Cl)cc1Cl", "note": "[4’-OH-PCB 25, 2,3’,4-trichloro-4’-hydroxybiphenyl]", "values": [{"measurement": "estimated half-life in human plasma", "setting": "[1]", "result": 6.5, "unit": "years"}]}
{"smiles": "O=S(=O)(O)Oc1ccc(-c2ccc(Cl)cc2Cl)cc1Cl", "note": "[4’-PCB 25 Sulfate, 2,3’,4-trichloro-4’-biphenylsulfate]", "values": [{"measurement": "IC50 value for SULT1E1, fold greater than the estradiol concentration", "setting": "[2]", "result": "over 50 fold"}]}
{"smiles": "C[C@]12CC[C@H](O)CC1=CC[C@@H]1[C@@H]2CC[C@]2(C)C(=O)CC[C@@H]12", "note": "[DHEA, dehydroepiandrosterone]", "values": [{"measurement": "half-life", "setting": "[3]", "result": "0.25 to 0.5", "unit": "h"}]}
{"smiles": "C[C@]12CC[C@H](OS(=O)(=O)O)CC1=CC[C@@H]1[C@@H]2CC[C@]2(C)C(=O)CC[C@@H]12", "note": "[DHEA-sulfate, dehydroepiandrosterone sulfate]", "values": [{"measurement": "half-life", "setting": "[3]", "result": "7 to 10", "unit": "h"}]}
{"smiles": "Oc1ccc(-c2ccc(Cl)cc2)cc1", "note": "[4’-OH-PCB 3, 4-chloro-4’-hydroxybiphenyl]", "values": [{"measurement": "fold higher IC50 value for SULT1E1 than 4-OH-PCB 11 and 4’-OH PCB 25", "setting": "[2]", "result": "~200", "unit": "fold"}]}
